Bioassay records (PubChem BioAssay)
Only some compounds are listed: those with a hit (about 3.5% of all), similar ones and a draw of the others.
RGS4 inh = inhibitors of human RGS4. P49798. 0.45% of 310,000 active. B-score at 10 µM. HEK293 M3R/RGS4 inducible, Fluo-4 calcium flux; stronger effect = higher value; triggered by carbachol at its EC20. AID 463165;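 active means B-score, a plate-corrected calcium signal, over three deviations above library mean, with baseline fluorescence within five deviations of library mean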;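 further: RGS4 expression induced by doxycycline in cells with stable M3 receptor; B-score is computed from the integrated fluorescence ratio over baseline after carbachol; higher B-score means a larger calcium signal and so more RGS4 inhibition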
Target sequence (P49798 whole entry, looked up): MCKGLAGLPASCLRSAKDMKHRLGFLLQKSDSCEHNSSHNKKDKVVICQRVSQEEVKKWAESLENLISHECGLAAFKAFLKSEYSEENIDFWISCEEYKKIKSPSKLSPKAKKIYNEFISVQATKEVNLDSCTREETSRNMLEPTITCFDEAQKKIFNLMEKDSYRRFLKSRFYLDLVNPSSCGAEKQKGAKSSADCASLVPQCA
MrgX1 PAM = allosterically activates human MrgX1 receptor signaling | MrgX1-HEK293, Fluo-4 calcium flux, FDSS; stronger effect = higher value | Q96LB2 | 0.63% of 310,000 active | AID 588675 | B-score at 10 µM;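 active means plate-corrected calcium response at least 3 library SD above typical, normal starting fluorescence, not activating the receptor alone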;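 further: compound read alongside a low EC10 to EC30 dose of BAM8-22 agonist; peak minus trough fluorescence over baseline measured at the second addition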
MrgX1 agonist = human MrgX1 receptor agonism, primary screen; MrgX1-HEK293 cells, Fluo-4 calcium fluorescence, agonist mode; stronger effect = higher value; AID 588627; 0.44% of 310,000 active; B-score at 10 µM;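 active means calcium response B-score plate-corrected fluorescence ratio at least 3 library SD, with starting fluorescence B-score inside 5 SD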
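Test system: Stable human MrgX1 HEK293 cell line | Schedule: Overnight plating before 1 h dye loading | Read-out basis: Baseline-normalised fluorescence change ratio, B-scored | Detection: Kinetic calcium dye fluorescence, Fluo-4 NW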
RGS4 pot = RGS4 potentiation or activation; HEK293 M3R/inducible RGS4, carbachol calcium flux Fluo4; stronger effect = lower value; B-score at 10 µM; 0.92% of 310,000 active;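 active means B-score of the integrated calcium signal more than 4 SD below the library mean, with starting fluorescence not abnormally high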;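 further: negative B-score means reduced calcium response which marks RGS4 activation or potentiation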
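Material: Inducible-RGS4 HEK293 cells carrying M3 receptor; also added: carbachol at ECmax as muscarinic agonist stimulus; incubation: compound preincubation 20 min at room temperature before agonist; signal: Fluo4-AM (2 µM) calcium-flux fluorescence, kinetic read; measure: integrated calcium ratio converted to B score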
MrgX1 antagonist = antagonists of human MrgX1 receptor; Q96LB2; MRGX1-HEK293 calcium flux, Fluo-4, BAM8-22 antagonism; stronger effect = lower value; B-score at 10 µM; 1.3% of 310,000 active;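 active means calcium-response B-score plate-corrected more than 3 library SD below zero, starting fluorescence within 5 deviations, no agonist response on first addition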;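 further: peak minus trough fluorescence over baseline after final BAM8-22 challenge near maximal dose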
MrgX1 PAM conf = confirmation of human MrgX1 receptor positive allosteric modulators; shares compounds with MrgX1 PAM; MrgX1-HEK293, Fluo-4 calcium fluorescence, FDSS; activation (ratio percentage), % at 10 µM; 13% of 1,200 active; AID 602413;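 active means ratio at least 3 SD above the weak peptide control, stable starting fluorescence, no direct agonism earlier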;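 further: compound followed by low BAM8-22 agonist challenge near EC20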
HEK293 Ca flux = activity in parental HEK293 cells lacking MrgX1; shares compounds with MrgX1 antagonist; Fluo-4 calcium fluorescence, FDSS; fluorescence ratio F(max-min)/F0 at 10 µM; 2% of 4,000 active;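 active means duplicate-averaged calcium fluorescence ratio at least three times the standard deviation of buffer wells, a nonspecific response in parental cells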
HEK293 Ca counter = MrgX1 allosteric activator counter-screen hit in parental HEK293 cells; shares compounds with MrgX1 antagonist; parental HEK293 calcium flux, Fluo-4 fluorescence ratio; stronger effect = higher value; fluorescence ratio F(max-min)/F0 at 10 µM; 0.4% of 4,000 active; AID 624114;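 active means calcium fluorescence ratio, averaged over duplicates, at least 3 SD of the buffer-well ratio, meaning a nonspecific response in receptor-free cells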;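 further: untransfected parental HEK293 lacking MrgX1 used as counterscreen for MrgX1 allosteric activators; fluorescence change taken during the second addition on a kinetic imager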
HEK293 Ca cntr2 = counter-screen for MrgX1 activators: effect in parental HEK293 cells. fluorescence ratio F(max-min)/F0 at 10 µM. AID 624115. 8.7% of 4,000 active. shares compounds with MrgX1 antagonist. Fluo-4 calcium fluorescence (FDSS); stronger effect = higher value;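 active means calcium fluorescence ratio at least three times the spread of buffer wells, meaning a non-specific response in parental cells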
Starred values were filed as active, the others as inactive; i = inactive; x = not tested or not shown.

SMILES	RGS4 inh	MrgX1 PAM	MrgX1 agonist	RGS4 pot	MrgX1 antagonist	MrgX1 PAM conf	HEK293 Ca flux	HEK293 Ca counter	HEK293 Ca cntr2
COc1ccccc1NC(=O)c1cc2cc(Br)ccc2cc1O	i	8.4*	i	i	i	16%*	i	i	i
CCN(CC)S(=O)(=O)c1cccc(NC2=NCC(C)S2)c1 (centres undefined)	i	9.1*	i	i	i	i	i	i	i
COc1ccc(Nc2cc(C)nc(N)n2)cc1	i	i	i	i	i	x	x	x	x
COCC(C)n1c(SCC(=O)c2cc(C)n(C)c2C)nc2ccccc2c1=O (centres undefined)	i	13*	i	i	i	i	i	i	i
Cc1cc(O)cc(C)c1Cl	i	17*	i	i	i	i	i	i	i
CSc1nc2ccccc2cc1/C=C(\C#N)c1ccccc1	i	i	i	i	i	x	x	x	x
CCOC(=O)CNC(=O)N1CCCC(C(=O)c2cccc(Cl)c2)C1 (centres undefined)	i	i	i	i	i	x	x	x	x
CC(C)[C@@H](C(=O)N1CCN(C(=O)OC(C)(C)C)CC1)n1cc(CCO)nn1	i	i	i	i	i	x	x	x	x
O=C(Cn1cnc([N+](=O)[O-])n1)c1ccc(O)c(O)c1	i	i	i	i	i	x	x	x	x
N#Cc1ccc(C(=O)NCC(c2ccco2)N2CCCC2)cc1 (centres undefined)	i	i	i	i	i	x	x	x	x
COc1ncnc2sc(-c3ccccc3)cc12	i	i	i	i	i	x	x	x	x
CC(NC(=O)c1ccccc1)C(=O)N/N=C/c1ccccc1 (centres undefined)	i	i	i	i	i	x	x	x	x
CC(=O)c1ccccc1NC(=O)CSc1nnc(Cc2csc(C)n2)o1	i	i	i	i	i	x	x	x	x
c1ccc(-c2nc3c(ccc4ccccc43)[nH]2)nc1	i	6.8*	i	i	i	i	i	i	i
Cc1cc(SCC(=O)c2ccc(O)c(O)c2)nc2ccccc12	i	11*	i	i	i	i	i	i	i
O=S(=O)(/N=C(/Nc1ccc(Cl)cc1Cl)c1ccccc1)c1cccs1	i	i	i	i	i	x	x	x	x
CCNC(=O)OCC12CC3CC(CC(C3)C1)C2	i	9.8*	i	i	i	i	i	i	i
C/C(=C\C(=O)C(F)(F)F)Nc1ccc(C)cc1	i	7.7*	i	i	i	13%*	i	i	i
COc1cc(Cl)c(C)cc1Nc1ncccn1	i	i	i	i	i	x	x	x	x
O=C(Nc1ccc(Cl)c(Cl)c1)c1ccccc1	x	8*	i	x	i	i	i	i	i
CCOc1ccccc1NC(=O)c1ccccc1NS(C)(=O)=O	i	23*	i	i	i	79%*	i	i	i
COc1ccc(S(=O)(=O)N(CC(=O)NC2CC3CCC2C3)c2ccccc2OC)cc1 (centres undefined)	i	8.3*	i	i	i	i	i	i	i
CCOC(=O)C1=C(c2ccccc2)NC(=S)NC1c1cccc([N+](=O)[O-])c1 (centres undefined)	i	i	i	i	i	x	x	x	x
CCCCOc1ccccc1NC(=O)CSc1nnnn1C(C)(C)C	i	22*	i	i	i	i	i	i	i
